ChEMBL document CHEMBL1777792, “Synthesis and evaluation of indole-based new scaffolds for antimicrobial activities--identification of promising candidates” (Bioorg Med Chem Lett, 2011)

Columns and labels:
Candida albicans [1] = test: Antifungal activity against Candida albicans in yeast extract-peptone-glucose medium at 150 ug/ml after 48 hrs by disc diffusion assay; format: functional; settings: read-out: DIZ
In short: (§1)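 C. albicans cells at a set number were spread on YEPD agar, either plain or containing the cell-wall disruptant named in the line (SDS, Congo red or calcofluor white). Compound solution, or the reference solvent as control, was spotted onto 0.5 cm discs placed on the lawn. Plates were incubated at 30 °C and the inhibition zone diameter was measured.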

Candida albicans [2] = test: Antifungal activity against Candida albicans in yeast extract-peptone-glucose medium at 150 ug/ml after 48 hrs by disc diffusion assay in presence of 100 ug/ml of calcofluor white; format: functional; in short: as §1
Candida albicans [3] = test: Antifungal activity against Candida albicans in yeast extract-peptone-glucose medium at 150 ug/ml after 48 hrs by disc diffusion assay in presence of 150 ug/ml of congo red; format: functional; settings: read-out: DIZ; in short: as §1
Candida albicans [4] = test: Antifungal activity against Candida albicans in yeast extract-peptone-glucose medium at 150 ug/ml after 48 hrs by disc diffusion assay in presence of 0.01% of sodium dodecylsulphate; format: functional; settings: read-out: DIZ; in short: as §1
Escherichia coli [5] = test: Antibacterial activity against Escherichia coli harboring ampicillin-resistance gene encoding plasmid at 300 ug/ml after 24 hrs by disc diffusion assay; format: functional; settings: read-out: DIZ
In short: (§2)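 Disc diffusion used an E. coli strain carrying a plasmid that encodes an ampicillin-resistance gene. Inhibition zone diameters were recorded and compared against the corresponding solvent controls.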

Candida albicans [6] = test: Antifungal activity against Candida albicans in yeast extract-peptone-glucose medium at 300 ug/ml after 48 hrs by disc diffusion assay in presence of 150 ug/ml of congo red; format: functional; in short: as §1
Candida albicans [7] = test: Antifungal activity against Candida albicans in yeast extract-peptone-glucose medium at 300 ug/ml after 48 hrs by disc diffusion assay in presence of 0.01% of sodium dodecylsulphate; format: functional; settings: read-out: DIZ; in short: as §1
Candida albicans [8] = test: Antifungal activity against Candida albicans in yeast extract-peptone-glucose medium at 300 ug/ml after 48 hrs by disc diffusion assay in presence of […]; format: functional
In short: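 This is a C. albicans disc diffusion on YEPD agar containing rhodamine 6G, a substrate of the Cdr1p/Cdr2p ATP-dependent efflux pumps, to test for enhanced R6G toxicity. A set number of cells was spread, and 0.5 cm discs were spotted with compound solution or reference solvent. Plates were incubated at 30 °C and the zone diameter was measured.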

Candida albicans [9] = test: Antifungal activity against Candida albicans in yeast extract-peptone-glucose medium at 375 ug/ml after 48 hrs by disc diffusion assay; format: functional; settings: read-out: DIZ; in short: as §1
Candida albicans [10] = test: Antifungal activity against Candida albicans in yeast extract-peptone-glucose medium at 375 ug/ml after 48 hrs by disc diffusion assay in presence of 100 ug/ml of calcofluor white; format: functional; in short: as §1
Candida albicans [11] = test: Antifungal activity against Candida albicans in yeast extract-peptone-glucose medium at 375 ug/ml after 48 hrs by disc diffusion assay in presence of 150 ug/ml of congo red; format: functional; in short: as §1
Candida albicans [12] = test: Antifungal activity against Candida albicans in yeast extract-peptone-glucose medium at 375 ug/ml after 48 hrs by disc diffusion assay in presence of 0.01% of sodium dodecylsulphate; format: functional; settings: read-out: DIZ; in short: as §1
Escherichia coli [13] = test: Antibacterial activity against Escherichia coli harboring ampicillin-resistance gene encoding plasmid at 500 ug/ml after 24 hrs by disc diffusion assay; format: functional; settings: read-out: DIZ; in short: as §2
Candida albicans [14] = test: Antifungal activity against Candida albicans in yeast extract-peptone-glucose medium at 375 ug/ml after 48 hrs by disc diffusion assay in presence of rhodamine 6G
Candida albicans [15] = test: Antifungal activity against Candida albicans in yeast extract-peptone-glucose medium at 300 ug/ml after 48 hrs by disc diffusion assay; format: functional; settings: read-out: DIZ; in short: as §1
Candida albicans [16] = test: Antifungal activity against Candida albicans in yeast extract-peptone-glucose medium at 428 ug/ml after 48 hrs by disc diffusion assay; format: functional; settings: read-out: DIZ
In short: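 Solid-phase assay on YEPD agar spread with a set number of C. albicans cells. Compound solution and reference solvent spotted onto 0.5 cm discs. Plates incubated at 30 °C, and inhibition zone diameter measured against solvent control.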

Candida albicans [17] = test: Antifungal activity against Candida albicans in yeast extract-peptone-glucose medium at 428 ug/ml after 48 hrs by disc diffusion assay in presence of 100 ug/ml of calcofluor white; format: functional
In short: (§3)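 Disc diffusion on YEPD agar containing a cell-wall-disrupting agent (SDS, Congo red or calcofluor white) and spread with a set number of C. albicans cells. Compound and reference solvent spotted on 0.5 cm discs. Incubated at 30 °C, then inhibition zone diameter measured against solvent.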

Candida albicans [18] = test: Antifungal activity against Candida albicans in yeast extract-peptone-glucose medium at 428 ug/ml after 48 hrs by disc diffusion assay in presence of 150 ug/ml of congo red; format: functional; in short: as §3
Candida albicans [19] = test: Antifungal activity against Candida albicans in yeast extract-peptone-glucose medium at 428 ug/ml after 48 hrs by disc diffusion assay in presence of 0.01% of sodium dodecylsulphate; format: functional; settings: read-out: DIZ; in short: as §3
Escherichia coli [20] = test: Antibacterial activity against Escherichia coli harboring ampicillin-resistance gene encoding plasmid at 428 ug/ml after 24 hrs by disc diffusion assay; format: functional; settings: read-out: DIZ; in short: as §2
Candida albicans [21] = test: Antifungal activity against Candida albicans in synthetic dextrose minimal medium after 48 hrs by ELISA based serial dilution method
Candida albicans [22] = test: Antifungal activity against Candida albicans in yeast extract-peptone-glucose medium at 428 ug/ml after 48 hrs by disc diffusion assay in presence of rhodamine 6G
Escherichia coli [23] = test: Antibacterial activity against Escherichia coli harboring ampicillin-resistance gene encoding plasmid at 375 ug/ml after 24 hrs by disc diffusion assay; format: functional; settings: read-out: DIZ; in short: as §2
Candida albicans [24] = test: Antifungal activity against Candida albicans in yeast extract-peptone-glucose medium at 250 ug/ml after 48 hrs by disc diffusion assay; format: functional; settings: read-out: DIZ; in short: as §1
Candida albicans [25] = test: Antifungal activity against Candida albicans in yeast extract-peptone-glucose medium at 250 ug/ml after 48 hrs by disc diffusion assay in presence of 100 ug/ml of calcofluor white; format: functional; in short: as §1
Candida albicans [26] = test: Antifungal activity against Candida albicans in yeast extract-peptone-glucose medium at 250 ug/ml after 48 hrs by disc diffusion assay in presence of 150 ug/ml of congo red; format: functional; in short: as §1
Candida albicans [27] = test: Antifungal activity against Candida albicans in yeast extract-peptone-glucose medium at 250 ug/ml after 48 hrs by disc diffusion assay in presence of 0.01% of sodium dodecylsulphate; format: functional; settings: read-out: DIZ; in short: as §1
Escherichia coli [28] = test: Antibacterial activity against Escherichia coli harboring ampicillin-resistance gene encoding plasmid at 333 ug/ml after 24 hrs by disc diffusion assay; format: functional; settings: read-out: DIZ; in short: as §2
Candida albicans [29] = test: Antifungal activity against Candida albicans in yeast extract-peptone-glucose medium at 250 ug/ml after 48 hrs by disc diffusion assay in presence of rhodamine 6G

In the case of `O=C(C(=O)N1CCCCC1)c1cn(CCCCn2cc(C(=O)C(=O)N3CCCCC3)c3ccccc32)c2ccccc12`, the zone of inhibition at 150 µg/mL (Candida albicans [1]) is reported as 6 mm, the “diameter of the inhibition zone (DIZ)” value (Candida albicans [2]) is reported as 6 mm and the zone of inhibition at 150 µg/mL (Candida albicans [3]) is reported as 6 mm. It also gave a zone of inhibition at 150 µg/mL (Candida albicans [4]) of 6.5 mm and a zone of inhibition at 300 µg/mL (Escherichia coli [5]) of 10.5 mm.
In the case of `O=C(C(=O)N1CCCCC1)c1cn(Cc2ccc(Cn3cc(C(=O)C(=O)N4CCCCC4)c4ccccc43)cc2)c2ccccc12`, the zone of inhibition at 300 µg/mL (Escherichia coli [5]) is reported as 9 mm, the “diameter of the inhibition zone (DIZ)” value (Candida albicans [6]) is reported as 7.5 mm and the zone of inhibition at 300 µg/mL (Candida albicans [7]) is reported as 7.5 mm. The “diameter of the inhibition zone (DIZ)” value (Candida albicans [8]) was 6 mm.
For `O=C(C(=O)N1CCOCC1)c1cn(CCCn2cc(C(=O)C(=O)N3CCOCC3)c3ccccc32)c2ccccc12`, the zone of inhibition at 375 µg/mL (Candida albicans [9]) was 7 mm, the “diameter of the inhibition zone (DIZ)” value (Candida albicans [10]) was 6.5 mm and the “diameter of the inhibition zone (DIZ)” value (Candida albicans [11]) was 8 mm. The zone of inhibition at 375 µg/mL (Candida albicans [12]) was 8.5 mm, the zone of inhibition at 500 µg/mL (Escherichia coli [13]) was 6 mm and the “diameter of the inhibition zone (DIZ)” value (Candida albicans [14]) was 7.5 mm.
For `O=C(C(=O)N1CCCC1)c1cn(CCCCCn2cc(C(=O)C(=O)N3CCCC3)c3ccccc32)c2ccccc12`, the zone of inhibition at 375 µg/mL (Candida albicans [9]) was 5.5 mm, the “diameter of the inhibition zone (DIZ)” value (Candida albicans [10]) was 5.5 mm and the “diameter of the inhibition zone (DIZ)” value (Candida albicans [11]) was 8 mm. For the same molecule, the zone of inhibition at 375 µg/mL (Candida albicans [12]) was 6 mm, the zone of inhibition at 500 µg/mL (Escherichia coli [13]) was 8 mm and the “diameter of the inhibition zone (DIZ)” value (Candida albicans [14]) was 6.5 mm.
Work on `Clc1ccc(COC(Cn2ccnc2)c2ccc(Cl)cc2Cl)c(Cl)c1` (configuration not stated) [MICONAZOLE] yielded a zone of inhibition at 300 µg/mL (Candida albicans [15]) of 12 mm.
In the case of `O=C(C(=O)N1CCCC1)c1cn(CCCn2cc(C(=O)C(=O)N3CCCC3)c3ccccc32)c2ccccc12`, the zone of inhibition at 428 µg/mL (Candida albicans [16]) is reported as 7.5 mm, the “diameter of the inhibition zone (DIZ)” value (Candida albicans [17]) is reported as 6.5 mm and the “diameter of the inhibition zone (DIZ)” value (Candida albicans [18]) is reported as 5.5 mm. The zone of inhibition at 428 µg/mL (Candida albicans [19]) was 6.5 mm, the zone of inhibition at 428 µg/mL (Escherichia coli [20]) was 8 mm and the IC50 (Candida albicans [21]) was 465 µM. The “diameter of the inhibition zone (DIZ)” value (Candida albicans [22]) was 6.5 mm.
`O=C(C(=O)N1CCOCC1)c1cn(CCCCCn2cc(C(=O)C(=O)N3CCOCC3)c3ccccc32)c2ccccc12` was tested, and the zone of inhibition at 375 µg/mL (Escherichia coli [23]) was 8.5 mm, the zone of inhibition at 375 µg/mL (Candida albicans [9]) was 7.5 mm and the “diameter of the inhibition zone (DIZ)” value (Candida albicans [10]) was 7.5 mm. For the same molecule, the “diameter of the inhibition zone (DIZ)” value (Candida albicans [11]) was 7 mm, the zone of inhibition at 375 µg/mL (Candida albicans [12]) was 7 mm and the IC50 (Candida albicans [21]) was 340 µM. The “diameter of the inhibition zone (DIZ)” value (Candida albicans [14]) was 8 mm.
For `O=C(C(=O)N1CCOCC1)c1cn(CCCCn2cc(C(=O)C(=O)N3CCOCC3)c3ccccc32)c2ccccc12`, the zone of inhibition at 250 µg/mL (Candida albicans [24]) was 6 mm, the “diameter of the inhibition zone (DIZ)” value (Candida albicans [25]) was 7.5 mm and the “diameter of the inhibition zone (DIZ)” value (Candida albicans [26]) was 5 mm. For the same molecule, the zone of inhibition at 250 µg/mL (Candida albicans [27]) was 7 mm, the zone of inhibition at 333 µg/mL (Escherichia coli [28]) was 10 mm and the “diameter of the inhibition zone (DIZ)” value (Candida albicans [29]) was 7.5 mm.
